From publication PMC10922102 (Cell chemical biology, 2023)

Key:
DHFR-HiBiT = target: T1, DHFR-HiBiT (Homo sapiens, UniProt P00374); assay: DHFR HiBiT assay; format: cell-based; details: for Degradation potency (pDC50): DHFR-HiBiT, 24 h, 30°C, mean ±SD, three independent experiments, ND = not determined (inactive); for Emax: HBL1, read-out: Assay max response (%)
T1 sequence (P00374 1-187): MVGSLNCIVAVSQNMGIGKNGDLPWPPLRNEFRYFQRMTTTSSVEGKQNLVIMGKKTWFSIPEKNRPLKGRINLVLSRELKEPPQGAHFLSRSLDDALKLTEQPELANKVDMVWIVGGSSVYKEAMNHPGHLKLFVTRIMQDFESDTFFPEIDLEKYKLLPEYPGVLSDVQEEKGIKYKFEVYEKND

[1] = test system: MTX resistant (MTX^R) HBL-1 cells; assay: Cell viability of MTX resistant; format: cell-based, human
DHFR = target: T2, DHFR (Homo sapiens, UniProt P00374); assay: Western blot analysis of cellular DHFR; format: cell-based
T2 sequence (P00374 1-187): T1 sequence (P00374 1-187)

cellular DHFR = target: T3, cellular DHFR (Homo sapiens, UniProt P00374); assay: Label-free quantitative proteomics of HBL-1 cells; format: cell-based; details: 1 μM, 24 h
T3 sequence (P00374 1-187): T1 sequence (P00374 1-187)

HBL-1 cells [2] = assay: Targeted metabolomics; format: cell-based, human; details: folate-replete media, 0.1 or 0.5 μM, 24 h
How it was run: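 HBL-1 cells were expanded in RPMI 1640 with 1 mM HEPES, 100 U/mL penicillin, 100 µg/mL streptomycin and 10% FBS at 37 °C, 5% CO2. Metabolites were eluted by LC-MS/MS gradient. Buffer A was acetonitrile and Buffer B was 5% acetonitrile with 20 mM ammonium acetate, pH 9.0. The gradient started at 85% A and fell to 50% A by 17 min.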

HBL-1 cells [3] = details: human, 72 h
in vitro = details: human
[4] = target: T4, recombinant human DHFR•NADPH complex (Homo sapiens, UniProt P00374); assay: Fluorescence polarization; format: binding
T4 sequence (P00374 1-187): T1 sequence (P00374 1-187)

MOLT-4 cells = assay: CellTiter-Glo cytotoxicity in MOLT-4 cells; format: cell-based, human
HEK-293 cells = assay: Live-cell imaging of cell growth; format: cell-based, human; details: live-cell imaging over 120 h
HBL-1 cells [5] = assay: Folate cytotoxicity dependence; format: cell-based, human
[6] = test system: MTX sensitive (MTX^S) HBL-1 cells; assay: Cell viability of MTX sensitive; format: cell-based; details: Homo sapiens, HBL1, read-out: EC50, cell viability
HBL-1 cells [7] = assay: cells; details: Homo sapiens, HBL1, read-out: EC50 in MTX-sensitive HBL-1 cells

## COC(=O)[C@H](CCC(=O)NCCCCCCCCNc1cccc2c1C(=O)N(C1CCC(=O)NC1=O)C2=O)NC(=O)c1ccc(N(C)Cc2cnc3nc(N)nc(N)c3n2)cc1 (stereo partly drawn) [VSTX-ME, 9, Methyl N2-(4-(((2,4-diaminopteridin-6-yl)methyl)(methyl)amino)benzoyl)-N5-(8-((2-(2,6-dioxopiperidin-3-yl)-1,3-dioxoisoindolin-4-yl)amino)octyl)-L-glutaminate]
DHFR-HiBiT; HBL-1 cells
  Degradation potency (pDC50): 7.56 ±0.29
DHFR-HiBiT
  Emax: -71.9 ± 2.1%
DHFR-HiBiT; HBL-1 cells, time course 5 to 72 h
  time of maximum DHFR-HiBiT depletion: 24 h
[1]
  effect on cell viability between parental (MTX^S) and MTX^R HBL-1 cell lines: unchanged
DHFR; 24 h, HBL-1, HEK-293, Jurkat, MOLT-4, DND-41, TALL-5 cells
  DHFR level by western blot: consistently able to degrade DHFR across this cell panel at sub-micromolar concentrations
DHFR; MTX^R HBL-1 cells
  DHFR degradation by western blot in MTX^R cells: remained capable of degrading DHFR in the MTX^R cells
Cellular DHFR
  change of cellular DHFR by proteomics: significant degradation of cellular DHFR
HBL-1 cells [2]
  cellular dUMP levels: only a modest increase
  purine nucleotides ATP and GTP relative to untreated control: decreased
HBL-1 cells [3]
  Cytotoxicity efficacy (viability, %CTG): −26.8 ±22.7%
In vitro
  EC50 at 72 h: 5750 nM

## CN(Cc1cnc2nc(N)nc(N)c2n1)c1ccc(C(=O)N[C@@H](CCC(=O)NCCOCCOCCOCCNC(=O)COc2cccc3c2C(=O)N(C2CCC(=O)NC2=O)C3=O)C(=O)O)cc1 (stereo partly drawn) [Compound 3, (19S)-19-(4-(((2,4-diaminopteridin-6-yl)methyl)(methyl)amino)benzamido)-1-((2-(2,6-dioxopiperidin-3-yl)-1,3-dioxoisoindolin-4-yl)oxy)-2,16-dioxo-6,9,12-trioxa-3,15-diazaicosan-20-oic acid]
[4]
  IC50: 43.7 nM
DHFR-HiBiT; 24 h treatment, HBL-1 cells
  DHFR concentration in the HiBiT assay, % of DMSO control: ~ 40%
DHFR-HiBiT; HBL-1 cells
  Degradation potency (pDC50): 6.27 ±0.21
DHFR-HiBiT
  Emax: -40.6 ± 1.8%
MOLT-4 cells
  CTG cytotoxicity compared to PROTAC 4: more cytotoxic than PROTAC 4 by an order of magnitude
HBL-1 cells [3]
  Cytotoxicity efficacy (viability, %CTG): −72.1 ±7.9%
  cytotoxicity compared to PROTAC 4: an order of magnitude improvement in cytotoxicity when compared to PROTAC 4
In vitro
  EC50 at 72 h: 2820 nM

## CN(Cc1cnc2nc(N)nc(N)c2n1)c1ccc(C(=O)N[C@@H](CC(F)C(=O)O)C(=O)O)cc1 (stereo partly drawn) [FMTX, 2, (2S)-2-(4-(((2,4-diaminopteridin-6-yl)methyl)(methyl)amino)benzamido)-4-fluoropentanedioic acid, reference compound]
[4]
  IC50: 93.3 nM
DHFR-HiBiT
  Emax: 53.9 ± 5.2%
HEK-293 cells
  effect on cellular confluence: reduced cellular confluence beginning after 48 h of treatment
HBL-1 cells [3]
  Cytotoxicity efficacy (viability, %CTG): −65.7 ±5.7%
In vitro
  EC50 at 72 h: 1050 nM

## CN(Cc1cnc2nc(N)nc(N)c2n1)c1ccc(C(=O)N[C@@H](CCC(=O)O)C(=O)O)cc1 [MTX, 1, Methotrexate, reference compound]
HBL-1 cells [5]
  increase of cytotoxicity in folate-depleted vs. folate-containing media: < 2 fold
[6]
  EC50: 45.2 nM
[1]; Homo sapiens, HBL1, 240 h, read-out: EC50, cell viability
  EC50: 4640 nM
HEK-293 cells
  effect on cellular confluence: reduced cellular confluence beginning after 48 h of treatment
HBL-1 cells [2]
  cellular dUMP levels: significant increase in dUMP levels
HBL-1 cells [3]
  Cytotoxicity efficacy (viability, %CTG): −68.7 ±5.7%
HBL-1 cells [7]
  EC50: < 100 nM
In vitro
  EC50 at 72 h: 61.7 nM

## CN1C(=O)CCC(N2C(=O)c3cccc(NCCCCCCCCNC(=O)CC[C@H](NC(=O)c4ccc(N(C)Cc5cnc6nc(N)nc(N)c6n5)cc4)C(=O)O)c3C2=O)C1=O (stereo partly drawn) [VSTX-IE3L, 7, N2-(4-(((2,4-diaminopteridin-6-yl)methyl)(methyl)amino)benzoyl)-N5-(8-((2-(1-methyl-2,6-dioxopiperidin-3-yl)-1,3-dioxoisoindolin-4-yl)amino)octyl)-L-glutamine]
[4]
  IC50: 25.1 nM
DHFR-HiBiT
  Emax: 39.3 ± 6.6%
DHFR-HiBiT; HBL-1 cells
  change of cellular DHFR-HiBiT level: increase in cellular DHFR-HiBiT
HBL-1 cells [5]
  cytotoxicity in folic acid-free, replete and rescue conditions: did not exhibit appreciable toxicity in any of the conditions
HBL-1 cells [3]
  Cytotoxicity efficacy (viability, %CTG): 6.2 ±4.4%

## CN(Cc1cnc2nc(N)nc(N)c2n1)c1ccc(C(=O)N[C@@H](CCC(=O)NCCCCCCCCNc2cccc3c2C(=O)N(C2CCC(=O)NC2=O)C3=O)C(=O)O)cc1 (stereo partly drawn) [Versortrexate (VSTX), 6, N2-(4-(((2,4-diaminopteridin-6-yl)methyl)(methyl)amino)benzoyl)-N5-(8-((2-(2,6-dioxopiperidin −3-yl)-1,3-dioxoisoindolin-4-yl)amino)octyl)-L-glutamine]
[4]
  IC50: 85.1 nM
DHFR-HiBiT; HBL-1 cells
  Degradation potency (pDC50): 6.43 ±0.18
DHFR-HiBiT
  Emax: -70.1 ± 0.4%
HBL-1 cells [3]
  Cytotoxicity efficacy (viability, %CTG): −45.7 ±26.9%
In vitro
  EC50 at 72 h: 21400 nM

## CN(Cc1cnc2nc(N)nc(N)c2n1)c1ccc(C(=O)NC(CCC(=O)O)C(=O)NCCCCCCCCNc2cccc3c2C(=O)N(C2CCC(=O)NC2=O)C3=O)cc1 (centres unmarked) [VSTX-αE3L, 8, 4-(4-(((2,4-diaminopteridin-6-yl)methyl)(methyl)amino)benzamido)-5-((8-((2-(2,6-dioxopiperidin-3-yl)-1,3-dioxoisoindolin-4-yl)amino)octyl)amino)-5-oxopentanoic acid]
[4]
  IC50: 7240 nM
DHFR-HiBiT
  Emax: 21.2 ± 2.5%
DHFR-HiBiT; HBL-1 cells
  change of cellular DHFR-HiBiT level: did not lead to appreciable changes in DHFR-HiBiT concentration
HBL-1 cells [5]
  cytotoxicity in folic acid-free, replete and rescue conditions: showed no cytotoxicity
HBL-1 cells [3]
  Cytotoxicity efficacy (viability, %CTG): −2.0 ±16.2%
